Molecules are shown by their SMILES.

For one experiment, the target named is Neprilysin (Homo sapiens, UniProt P08473). As to the kind of experiment: Inhibition of human somatic NEP. An outline of the steps: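 Human NEP (0.5 nM) preincubated 45 min with inhibitor, then Mca-Arg-Pro-Pro-Gly-Phe-Ser-Pro-Dpa-OH (5 μM, Km 2 μM) added. Run at 25 °C, pH 6.8 Hepes/NaCl/ZnCl2/Brij-35 buffer. Fluorescence increase read at ex 320/em 405 nm under initial rates. […] Ki obtained.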

Experiment [1] deals with T1, Angiotensin-converting enzyme (Homo sapiens, UniProt P12821). Briefly: Inhibition of human somatic ACE C-terminal domain.
Experiment [2] addresses T2, Endothelin-converting enzyme 1 (Homo sapiens, UniProt P42892).
T2 sequence (P42892 whole entry): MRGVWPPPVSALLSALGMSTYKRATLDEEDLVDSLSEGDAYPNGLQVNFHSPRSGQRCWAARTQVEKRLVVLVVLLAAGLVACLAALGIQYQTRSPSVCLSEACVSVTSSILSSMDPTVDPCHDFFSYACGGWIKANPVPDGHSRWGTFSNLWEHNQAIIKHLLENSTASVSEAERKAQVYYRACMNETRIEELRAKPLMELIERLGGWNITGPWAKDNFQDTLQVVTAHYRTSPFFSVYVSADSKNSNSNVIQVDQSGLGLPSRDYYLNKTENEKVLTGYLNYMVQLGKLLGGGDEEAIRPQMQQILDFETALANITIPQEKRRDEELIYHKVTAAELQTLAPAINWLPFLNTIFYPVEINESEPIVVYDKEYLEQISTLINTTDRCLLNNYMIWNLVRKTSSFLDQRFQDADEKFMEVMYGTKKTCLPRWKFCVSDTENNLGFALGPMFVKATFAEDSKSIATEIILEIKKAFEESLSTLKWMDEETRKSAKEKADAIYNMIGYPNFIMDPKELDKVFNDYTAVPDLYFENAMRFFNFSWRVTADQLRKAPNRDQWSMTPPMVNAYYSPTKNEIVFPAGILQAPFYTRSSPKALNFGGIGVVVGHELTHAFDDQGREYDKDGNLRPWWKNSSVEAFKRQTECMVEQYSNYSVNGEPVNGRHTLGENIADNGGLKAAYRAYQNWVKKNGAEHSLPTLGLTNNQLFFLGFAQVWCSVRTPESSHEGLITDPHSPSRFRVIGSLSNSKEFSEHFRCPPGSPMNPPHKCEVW
As to the kind of experiment: Inhibition of human somatic ECE1.

Another experiment deals with Collagenase 3 (Homo sapiens, UniProt P45452). As to the kind of experiment: Inhibition of human MMP13.
Experiment [3] has as its target T1, Angiotensin-converting enzyme. As to the kind of experiment: Inhibition of human somatic ACE in presence of 1:50 diluted SHR rat plasma. The method, boiled down:
(§1)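 ACE (1 nM final) and inhibitor at various concentrations incubated 45 min in this plasma. Reaction started with Mca-Ala-Ser-Asp-Lys-Dpa-OH (15 μM). Fluorescence monitored. Apparent Ki derived.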

The target is the same in experiment [4]. As to the kind of experiment: Inhibition of human somatic ACE in presence of 1:100 diluted SHR rat plasma. The class given is cell-free. The method, boiled down:
as §1

Experiment [5] has the same target. As to the kind of experiment: Inhibition of human somatic ACE in presence of 1:100 diluted SHR rat plasma complemented with 5 uM serum albumin. The class given is cell-free. The method, boiled down:
as §1

Experiment [6] relates to Rattus norvegicus. Briefly: Antihypertensive activity in spontaneously hypertensive rat assessed as mean arterial pressure at 10 mg/kg, iv. The class given is functional, Artery. The method, boiled down: (§2)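 Male SHR rats (250 g, 12 weeks old) anesthetized with Nesdonal (50 mg/kg ip), tracheotomized, body temperature kept at 37 °C. MAP recorded by femoral artery transducer. Inhibitor or vehicle ([…]) given as iv bolus through venous catheter after 20 min stabilization. MAP followed for 60 min, n = 6/dose.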

Experiment [7] concerns Rattus norvegicus. As to the kind of experiment: Antihypertensive activity in spontaneously hypertensive rat assessed as mean arterial pressure at 3 mg/kg, iv. Format: functional, Artery. The method, boiled down:
as §2

Experiment [8] deals with Rattus norvegicus. As to the kind of experiment: Antihypertensive activity in spontaneously hypertensive rat assessed as mean arterial pressure at 30 mg/kg, iv. Format: functional, Artery. The method, boiled down: as §2
The target of experiment [9] is T1, Angiotensin-converting enzyme. As to the kind of experiment: Inhibition of human somatic ACE in presence of buffer.
Experiment [10] has the same target. As to the kind of experiment: Inhibition of human somatic ACE N-terminal domain. The method, boiled down: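 Human somatic ACE (0.5 nM) preincubated 45 min with inhibitor, then Mca-Ala-Ser-Asp-Lys-Dpa-OH substrate (8 μM) added. Continuous fluorescence read at ex 320/em 405 nm under initial-rate conditions. […] Ki calculated per domain.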

As usually defined, the IC50 is the midpoint of a concentration-inhibition curve. Lower therefore signals greater potency. As to `O=C(O)[C@H](Cc1ccc2c(c1)oc1ccccc12)NCP(=O)(O)O`, half-maximal inhibition against Neprilysin (IC50) required 2.3 µM.
Take `CS(=O)(=O)N[C@@H](CCCCN)C(=O)N[C@@H](Cc1ccccc1)P(=O)(O)CC1(C(=O)N[C@@H](Cc2c[nH]c3ccccc23)C(=O)O)CCCC1`: the IC50 in [1] is 0.0025 µM; at Neprilysin, 0.09 µM.
For orientation: Ki means the equilibrium dissociation constant of an inhibitor or competing ligand from its target. As to `O=C(N[C@@H](Cc1ccccc1)P(=O)(O)CC(CC1CC(c2ccc(C(F)(F)F)cc2)=NO1)C(=O)N[C@@H](Cc1c[nH]c2ccccc12)C(=O)O)OCc1ccccc1` (some centres undefined), the inhibitory constant (Ki) in [1] is 0.02 µM; at Neprilysin it was above 5 µM; in experiment [2], above 5 µM.
Turning to `O=C(N[C@@H](Cc1ccccc1)P(=O)(O)C[C@@H](Cc1cc(-c2ccccc2)no1)C(=O)N[C@@H](Cc1ccccc1)C(=O)O)OCc1ccccc1`, the Ki in [1] came to 0.0004 µM; at Neprilysin it was 0.068 µM; in experiment [2], 0.24 µM; at Collagenase 3 it was 0.03 µM.
With `O=C(N[C@@H](Cc1ccccc1)P(=O)(O)CC(CC1CC(c2ccc(-c3ccccc3)cc2)=NO1)C(=O)N[C@@H](Cc1c[nH]c2ccccc12)C(=O)O)OCc1ccccc1` (some centres undefined), the Ki in experiment [1] was 0.025 µM; at Neprilysin it was above 10 µM; in [2] it was above 10 µM.
Compound `O=C(N[C@@H](Cc1ccccc1)P(=O)(O)C[C@@H](Cc1cc(-c2ccccc2)no1)C(=O)N[C@@H](Cc1ccc(O)cc1)C(=O)O)OCc1ccccc1` returned a Ki at Collagenase 3 of 0.024 µM.
`O=C(N[C@@H](Cc1ccccc1)P(=O)(O)CC(Cc1ccc(-c2ccccc2)cc1)C(=O)N[C@@H](Cc1c[nH]c2ccccc12)C(=O)O)OCc1ccccc1` (some centres undefined): the inhibition constant (Ki) in experiment [1] is 0.012 µM; on Neprilysin, 0.052 µM; in experiment [2] it was above 10 µM.
In the same order, the values of `C[C@H](NC(=O)C(CC1CC(c2ccccc2)=NO1)CP(=O)(O)[C@H](Cc1ccccc1)NC(=O)OCc1ccccc1)C(=O)O` (some centres undefined) are 0.005 µM, 0.085 µM and 2.1 µM.
Consider `O=C(N[C@@H](Cc1ccccc1)P(=O)(O)CC(CC1CC(c2ccccc2)=NO1)C(=O)N[C@@H](Cc1c[nH]c2ccccc12)C(=O)O)OCc1ccccc1` (some centres undefined), for which the figures for the inhibitory constant (Ki) (in experiment [1]; on Neprilysin; in experiment [2]) were 0.013 µM, 2.5 µM and 0.91 µM, respectively.
With `O=C(N[C@@H](Cc1ccccc1)P(=O)(O)CC(Cc1cc(-c2ccccc2)no1)C(=O)N[C@@H](Cc1c[nH]c2ccccc12)C(=O)O)OCc1ccccc1` (some centres undefined), the Ki in [1] turned out to be 0.016 µM; on Neprilysin, 0.26 µM; in experiment [2] it was 0.014 µM.
In the case of `O=C(N[C@@H](Cc1ccccc1)P(=O)(O)C[C@H](Cc1cc(-c2ccccc2)no1)C(=O)N[C@@H](Cc1ccc(O)cc1)C(=O)O)OCc1ccccc1`, the inhibitory constant (Ki) at Neprilysin stood at 6.7 µM; in experiment [2], 0.014 µM; on Collagenase 3, 4 µM; in experiment [3] it was […]; in [4] it was […]; in experiment [5], […]. The Activity in the experiment on Rattus norvegicus [6] came to 132 mmHg; in the experiment with Rattus norvegicus [7], 147 mmHg.
For `O=C(N[C@@H](Cc1ccccc1)P(=O)(O)CC(Cc1ccccc1)C(=O)N[C@@H](Cc1c[nH]c2ccccc12)C(=O)O)OCc1ccccc1` (some centres undefined), the Ki on Neprilysin amounted to 0.0014 µM; in experiment [2] it was 0.0012 µM.
Regarding `O=C(N[C@@H](Cc1ccccc1)P(=O)(O)C[C@@H](Cc1cc(-c2ccccc2)no1)C(=O)N[C@@H](Cc1c[nH]c2ccccc12)C(=O)O)OCc1ccccc1`, the Ki in experiment [1] worked out at 0.0014 µM; on Neprilysin, 0.13 µM; in experiment [2], 0.026 µM; on Collagenase 3 it was 0.019 µM.
Turning to `O=C(N[C@@H](Cc1ccccc1)P(=O)(O)C[C@H](Cc1cc(-c2ccccc2)no1)C(=O)N[C@@H](Cc1c[nH]c2ccccc12)C(=O)O)OCc1ccccc1`, the inhibition constant (Ki) in experiment [1] turned out to be 0.036 µM; on Neprilysin it was 1.85 µM; in experiment [2], 0.008 µM; at Collagenase 3, 1.2 µM; in [3], 1.52 µM; in [4], 0.5 µM. In addition, the Ki in experiment [5] stood at 1.51 µM; in experiment [9] it was 0.036 µM. The results for the Activity in the experiment on Rattus norvegicus [6] and in the experiment with Rattus norvegicus [8] were 148 mmHg and 96 mmHg, respectively.
As for `O=C(N[C@@H](Cc1ccccc1)P(=O)(O)CC(Cc1cc(-c2ccccc2)no1)C(=O)N[C@@H](Cc1ccccc1)C(=O)O)OCc1ccccc1` (single isomer, unassigned), the inhibition constant (Ki) was 0.0038 µM in [1]; above 10 µM at Neprilysin; 0.0077 µM in experiment [2]; above 10 µM on Collagenase 3; 0.34 µM in experiment [3]; 0.032 µM in [4]. Moreover, the Ki is 0.11 µM in experiment [5] and 0.0038 µM in experiment [9].
`O=C(N[C@@H](Cc1ccccc1)P(=O)(O)C1CCC[C@H]1C(=O)N[C@@H](Cc1c[nH]c2ccccc12)C(=O)O)OCc1ccccc1` (single isomer, unassigned): the inhibition constant Ki in experiment [1] is 0.003 µM; at Neprilysin, above 50 µM; in [2], above 50 µM; in experiment [10], 2.5 µM.
`O=C(N[C@H]1CCS[C@H]2CCC[C@@H](C(=O)O)N2C1=O)[C@@H](S)Cc1ccccc1` [OMAPATRILAT]: the figures for the inhibitory constant (Ki) (in experiment [1]; on Neprilysin) were 0.006 µM and 0.009 µM, respectively.

The values are drawn from ChEMBL document CHEMBL1156752, “Phosphinic tripeptides as dual angiotensin-converting enzyme C-domain and endothelin-converting enzyme-1 inhibitors” (J Med Chem, 2010).
